Activity calls are given as the source filed them. The rule behind the calls is not given here.

In the first series the test system is SH-SY5Y. The series is described as follows: Cytotoxicity against human SH-SY5Y cells assessed as reduction in cell viability at 1 mM after 2 hrs by MTS assay. The following applies: 1000 µM. The series is classed as cell-based. The method in brief: (§1)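 ARPE-19 grown in DMEM + 4% FBS and SH-SY5Y in EMEM/F12 + 10% FBS, at 37 °C, 5% CO2. Plated at 1 × 10^4 cells/well. Exposed 2 h to 1 mM compound (0.16% DMSO) without oxidant. Viability by MTS. Mean ± SEM, n = 4, ANOVA versus blank control.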
(Tetrazolium dyes change colour on reduction, which living cells bring about.)
On to `c1cnc(N2CCCC2)nc1`, for which the Activity result is listed as “Non-toxic”.

As for `COc1cc(OC)nc(N2CCCC2)n1`, the Activity entry is on record as “Non-toxic”.

On to `COc1nc(N2CCCC2)nc(OC)c1O`, for which the Activity result is “Non-toxic”.

Consider `COc1cc(OC)nc(N2C(=O)CCC2=O)n1`, for which the Activity result is “Non-toxic”.

Take `COc1cc(OC)nc(N2C(=O)CCCC2=O)n1`: the Activity result is reported as “Non-toxic”.

Regarding `Oc1cnc(N2CCCC2)nc1`, the Activity result is recorded as “Non-toxic”.

Regarding `O=C1CCCC(=O)N1c1ncccn1`, the Activity entry is listed as “Non-toxic”.

System in a further series: not listed separately
The series is described as follows: Metal chelating activity assessed as stoichiometric ratio of compound to Cu2+ ion at 0.1 to 0.5 mM of compound and metal ion mixture after 45 mins by spectrophotometric analysis. Format: physicochemical. The following applies: 0.75 h, 500 µM. The method in brief: (§2)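 Job continuous-variation method at 23 °C. Compound dissolved in acetonitrile, then diluted to 0.1 mM stock in 1 mM acetate pH 6.5. Compound + ion at constant total 0.1–0.5 mM with varied mole fraction. After 45 min equilibration, UV absorbance scanned 210–310 nm. Stoichiometry taken from the intersection of lines. Mean ± SD, n = 3.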
Regarding `COc1cc(OC)nc(N2C(=O)CCC2=O)n1`, the Ratio is 2.01.

For `COc1cc(OC)nc(N2C(=O)CCCC2=O)n1`, the Ratio turned out to be 1.96.

In the case of `O=C1CCCC(=O)N1c1ncccn1`, the Ratio is 2.01.

In a further series the test system is ARPE-19. The series is described as follows: Neuroprotective activity against Fenton reagent-induced ROS generation in human ARPE19 cells assessed as increase in GSH level at 1 mM after 2 hrs by DTNB method. The series is classed as functional, cell-based.
Settings: not given
The essentials:
(§3)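 Cells grown in 60 or 150 mm dishes and exposed 2 h to Fenton reagent (1 mM H2O2 + 1 mM Fe2+) with or without 1 mM compound in 0.16% DMSO. Intracellular glutathione then measured. Mean ± SEM, n = 6. ANOVA.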
Consider `c1cnc(N2CCCC2)nc1`, for which the result was Active.

`COc1cc(OC)nc(N2CCCC2)n1`: the outcome was Active.

For `COc1nc(N2CCCC2)nc(OC)c1O`, the result was Active.

For `COc1cc(OC)nc(N2C(=O)CCC2=O)n1`, the outcome was Active.

In the case of `COc1cc(OC)nc(N2C(=O)CCCC2=O)n1`, the result was Active.

For `Oc1cnc(N2CCCC2)nc1`, the result was Active.

For the compound `O=C1CCCC(=O)N1c1ncccn1`, the result was Active.

System in the next series: not listed separately
The series is described as follows: Metal chelating activity assessed as stoichiometric ratio of compound to Ca2+ ion at 0.1 to 0.5 mM of compound and metal ion mixture after 45 mins by spectrophotometric analysis. The series is classed as physicochemical. The conditions noted are these: 0.75 h, 500 µM. The essentials: as §2
As for `COc1cc(OC)nc(N2C(=O)CCC2=O)n1`, the Ratio stood at 0.

As for `COc1cc(OC)nc(N2C(=O)CCCC2=O)n1`, the Ratio is 0.

Turning to `O=C1CCCC(=O)N1c1ncccn1`, the Ratio is 0.

A further series has as its system SH-SY5Y. The series is described as follows: Neuroprotective activity against Fenton reagent-induced hydroxy radical-stimulated cytotoxicity in human SH-SY5Y cells assessed as cell survival at 1 to 1000 uM preincubated for 1 hr followed by Fenton reagent challenge for 2 hrs by fluorescence-based LIVE/DEAD viability/cytotoxicity assay. The series is classed as functional.
Settings: not given
The essentials:
(§4)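 After a PBS wash, cells preincubated 1 h at 37 °C in serum-free medium with 1–1000 μM compound. Fenton reagent (Fe2+/H2O2, 100 μM final) then added for 2 h. Stained 15 min at 37 °C with calcein AM 8 μM and EthD-1 16 μM. Fluorescence read at 494/517 and 528/617 nm. % live cells calculated from blank-corrected single-dye controls; dead-cell control 70% ethanol. Mean ± SEM, n = 6.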
Turning to `c1cnc(N2CCCC2)nc1`, the outcome was inactive.

Consider `COc1cc(OC)nc(N2CCCC2)n1`, for which the outcome was inactive.

System in a further series: not listed separately
The series is described as follows: Metal chelating activity assessed as stoichiometric ratio of compound to Zn2+ ion at 0.1 to 0.5 mM of compound and metal ion mixture after 45 mins by spectrophotometric analysis. Format: physicochemical. The conditions noted are these: 0.75 h, 500 µM. The method in brief:
as §2
On to `COc1cc(OC)nc(N2C(=O)CCC2=O)n1`, for which the Ratio was 2.07.

For the compound `COc1cc(OC)nc(N2C(=O)CCCC2=O)n1`, the Ratio turned out to be 2.06.

Turning to `O=C1CCCC(=O)N1c1ncccn1`, the Ratio worked out at 2.17.

System in another series: not listed separately
The series is described as follows: Metal chelating activity assessed as stoichiometric ratio of compound to Cu+ ion at 0.1 to 0.5 mM of compound and metal ion mixture after 45 mins by spectrophotometric analysis. The series is classed as physicochemical. The following applies: 0.75 h, 500 µM. The method in brief: as §2
Regarding `COc1cc(OC)nc(N2C(=O)CCC2=O)n1`, the Ratio is listed as 1.92.

As for `COc1cc(OC)nc(N2C(=O)CCCC2=O)n1`, the Ratio is reported as 1.9.

Turning to `O=C1CCCC(=O)N1c1ncccn1`, the Ratio is on record as 1.9.

System in another series: not listed separately
The series is described as follows: Metal chelating activity assessed as stoichiometric ratio of compound to Mg2+ ion at 0.1 to 0.5 mM of compound and metal ion mixture after 45 mins by spectrophotometric analysis. The conditions noted are these: 0.75 h, 500 µM. The series is classed as physicochemical. The essentials:
as §2
Turning to `COc1cc(OC)nc(N2C(=O)CCC2=O)n1`, the Ratio is recorded as 0.

With `COc1cc(OC)nc(N2C(=O)CCCC2=O)n1`, the Ratio is given as 0.

Take `O=C1CCCC(=O)N1c1ncccn1`: the Ratio came out at 0.

System in another series: not listed separately
The series is described as follows: Cytotoxicity against human ARPE19 cells assessed as reduction in cell viability at 1 mM after 2 hrs by MTS assay. The following applies: arpe-19, 2 h, 1000 µM. Format: cell-based. The method in brief:
as §1
As to `c1cnc(N2CCCC2)nc1`, the Activity result was “Non-toxic”.

Turning to `COc1cc(OC)nc(N2CCCC2)n1`, the Activity result is recorded as “Non-toxic”.

`COc1nc(N2CCCC2)nc(OC)c1O`: the Activity entry is listed as “Non-toxic”.

`COc1cc(OC)nc(N2C(=O)CCC2=O)n1`: the Activity entry is listed as “Non-toxic”.

In the case of `COc1cc(OC)nc(N2C(=O)CCCC2=O)n1`, the Activity entry is reported as “Non-toxic”.

On to `Oc1cnc(N2CCCC2)nc1`, for which the Activity result was “Non-toxic”.

As to `O=C1CCCC(=O)N1c1ncccn1`, the Activity entry is on record as “Non-toxic”.

System in a further series: not listed separately
The series is described as follows: Metal chelating activity assessed as stoichiometric ratio of compound to Fe2+ ion at 0.1 to 0.5 mM of compound and metal ion mixture after 45 mins by spectrophotometric analysis. Format: physicochemical. The conditions noted are these: 0.75 h, 500 µM. The method in brief:
as §2
On to `COc1cc(OC)nc(N2C(=O)CCC2=O)n1`, for which the Ratio came out at 2.02.

Regarding `COc1cc(OC)nc(N2C(=O)CCCC2=O)n1`, the Ratio was 1.96.

As for `O=C1CCCC(=O)N1c1ncccn1`, the Ratio is recorded as 2.13.

Another series relates to ARPE-19. The series is described as follows: Neuroprotective activity against Fenton reagent-induced hydroxy radical-stimulated cytotoxicity in human ARPE19 cells assessed as cell survival at 1 to 1000 uM preincubated for 1 hr followed by Fenton reagent challenge for 2 hrs by fluorescence-based LIVE/DEAD viability/cytotoxicity assay. The series is classed as functional.
Settings: not given
The essentials:
as §4
In the case of `c1cnc(N2CCCC2)nc1`, the result was inactive.

Turning to `COc1cc(OC)nc(N2CCCC2)n1`, the outcome was inactive.

System in the next series: not listed separately
The series is described as follows: Metal chelating activity assessed as stoichiometric ratio of compound to Mn2+ ion at 0.1 to 0.5 mM of compound and metal ion mixture after 45 mins by spectrophotometric analysis. Format: physicochemical. The following applies: 0.75 h, 500 µM. The essentials:
as §2
As for `COc1cc(OC)nc(N2C(=O)CCC2=O)n1`, the Ratio stood at 2.04.

Consider `COc1cc(OC)nc(N2C(=O)CCCC2=O)n1`, for which the Ratio is reported as 1.95.

For `O=C1CCCC(=O)N1c1ncccn1`, the Ratio was 1.83.

The next series deals with SH-SY5Y. The series is described as follows: Neuroprotective activity against Fenton reagent-induced ROS generation in human SH-SY5Y cells assessed as increase in GSH level at 1 mM after 2 hrs by DTNB method. Format: functional, cell-based.
Settings: not given
The method in brief:
as §3
`c1cnc(N2CCCC2)nc1`: the outcome was Active.

Take `COc1cc(OC)nc(N2CCCC2)n1`: the outcome was Active.

On to `COc1nc(N2CCCC2)nc(OC)c1O`, for which the result was Active.

For the compound `COc1cc(OC)nc(N2C(=O)CCC2=O)n1`, the result was Active.

As for `COc1cc(OC)nc(N2C(=O)CCCC2=O)n1`, the outcome was Active.

As for `Oc1cnc(N2CCCC2)nc1`, the result was Active.

On to `O=C1CCCC(=O)N1c1ncccn1`, for which the result was Active.

System in a further series: not listed separately
The series is described as follows: Metal chelating activity assessed as stoichiometric ratio of compound to Fe3+ ion at 0.1 to 0.5 mM of compound and metal ion mixture after 45 mins by spectrophotometric analysis. Format: physicochemical. The conditions noted are these: 0.75 h, 500 µM. The method in brief:
as §2
Take `COc1cc(OC)nc(N2C(=O)CCC2=O)n1`: the Ratio turned out to be 2.05.

`COc1cc(OC)nc(N2C(=O)CCCC2=O)n1`: the Ratio was determined as 2.08.

Consider `O=C1CCCC(=O)N1c1ncccn1`, for which the Ratio is 1.8.

The subject of the next series is ARPE-19. The series is described as follows: Neuroprotective activity against Fenton reagent-induced ROS generation-stimulated cytotoxicity in human ARPE19 cells assessed as cell viability at 1 mM after 2 hrs by MTS assay. Format: functional, cell-based.
Settings: not given
The method in brief:
(§5)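 Cells in 96-well format exposed 2 h to Fenton reagent (1 mM H2O2 + 1 mM Fe2+) with or without 1 mM compound in 0.16% DMSO. Viability by MTS assay, normalized to untreated cells without Fenton reagent (100%). Mean ± SEM, n = 4. ANOVA.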
In the case of `c1cnc(N2CCCC2)nc1`, the result was inactive.

For the compound `COc1cc(OC)nc(N2CCCC2)n1`, the outcome was inactive.

As for `COc1nc(N2CCCC2)nc(OC)c1O`, the result was Active.

For `COc1cc(OC)nc(N2C(=O)CCC2=O)n1`, the outcome was Active.

On to `COc1cc(OC)nc(N2C(=O)CCCC2=O)n1`, for which the outcome was Active.

For `Oc1cnc(N2CCCC2)nc1`, the result was Active.

Take `O=C1CCCC(=O)N1c1ncccn1`: the result was Active.

The next series relates to SH-SY5Y. The series is described as follows: Neuroprotective activity against Fenton reagent-induced ROS generation-stimulated cytotoxicity in human SH-SY5Y cells assessed as cell viability at 1 mM after 2 hrs by MTS assay.
Settings: not given
Format: functional, cell-based. The method in brief:
as §5
For `c1cnc(N2CCCC2)nc1`, the outcome was inactive.

Regarding `COc1cc(OC)nc(N2CCCC2)n1`, the outcome was inactive.

As to `COc1nc(N2CCCC2)nc(OC)c1O`, the outcome was Active.

For `COc1cc(OC)nc(N2C(=O)CCC2=O)n1`, the result was Active.

On to `COc1cc(OC)nc(N2C(=O)CCCC2=O)n1`, for which the result was Active.

`Oc1cnc(N2CCCC2)nc1`: the result was Active.

In the case of `O=C1CCCC(=O)N1c1ncccn1`, the result was Active.

The values are drawn from ChEMBL document CHEMBL3739318, “Orally Bioavailable Metal Chelators and Radical Scavengers: Multifunctional Antioxidants for the Coadjutant Treatment of Neurodegenerative Diseases” (J Med Chem, 2015).
